For 13 molecules, Activity, UI and IC50 results are on record in ChEMBL document CHEMBL4346673, “Synthesis and biological evaluation of pyridazinone derivatives as selective COX-2 inhibitors and potential anti-inflammatory agents” (Eur J Med Chem, 2019).

The term IC50 denotes the concentration needed to halve the response being measured.

Data set [1] deals with Rattus norvegicus. In words: Antiinflammatory activity against carrageenan induced albino Sprague-Dawley rat paw edema model assessed as paw edema at 10 mg/kg, po pretreated for 1 hr followed by carrageenan challenge and measured at 3 hrs post-carrageenan injection (reference value: 38.4%). The class given is functional.
Data set [2] has as its system Rattus norvegicus. Nature of the data set: Antiinflammatory activity against carrageenan induced albino Sprague-Dawley rat paw edema model assessed as paw diameter at 10 mg/kg, po pretreated for 1 hr followed by carrageenan challenge and measured at 4 hrs post-carrageenan injection (reference value: 4.88 +/- 0.1 mm). The class given is functional.
The test system of data set [3] is Rattus norvegicus. Nature of the data set: Antiinflammatory activity against carrageenan-induced albino Sprague-Dawley rat paw edema model assessed as paw diameter at 10 mg/kg, po pretreated for 1 hr followed by carrageenan challenge and measured immediately after carrageenan injection (reference value: 3.46 +/- 0.08 mm). The class given is functional.
The nature of data set [4]: Ulcerogenicity in albino rat assessed as severity of gastric lesions at 10 mg/kg, po administered as single dose after 18 hrs of starvation challenge and measured after 4 hrs. It counts as toxicity, organism-based. The note with it: in vivo. An outline of the steps: (§1)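 Adult male albino rats fasted 18 h, then dosed orally at 10 mg/kg (saline control, reference drugs); six rats per group. Killed 4 h after treatment. Stomachs removed and examined macroscopically for hyperemia, single or multiple lesions, erosion, ulcer or perforation. Number of ulcers and occurrence of hyperemia recorded.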

The test system of data set [5] is Rattus norvegicus. In words: Antiinflammatory activity against carrageenan induced albino Sprague-Dawley rat paw edema model assessed as paw edema at 10 mg/kg, po pretreated for 1 hr followed by carrageenan challenge and measured at 1 hr post-carrageenan injection (reference value: 30.3%). It counts as functional.
Data set [6] relates to Rattus norvegicus. In words: Antiinflammatory activity against carrageenan induced albino Sprague-Dawley rat paw edema model assessed as paw diameter at 10 mg/kg, po pretreated for 1 hr followed by carrageenan challenge and measured at 2 hrs post-carrageenan injection (reference value: 4.72 +/- 0.08 mm). It counts as functional.
Data set [7] concerns Rattus norvegicus. Nature of the data set: Antiinflammatory activity against carrageenan-induced albino Sprague-Dawley rat paw edema model assessed as paw edema at 10 mg/kg, po pretreated for 1 hr followed by carrageenan challenge and measured at 2 hrs post-carrageenan injection (reference value: 36.4%). The class given is functional.
The test system of data set [8] is Rattus norvegicus. Nature of the data set: Antiinflammatory activity against carrageenan induced albino Sprague-Dawley rat paw edema model assessed as paw diameter at 10 mg/kg, po pretreated for 1 hr followed by carrageenan challenge and measured at 3 hrs post-carrageenan injection (reference value: 4.79 +/- 0.1 mm). It counts as functional.
Data set [9] has as its target Prostaglandin G/H synthase 1 (Homo sapiens, UniProt P23219). Nature of the data set: Inhibition of human COX1 assessed as reduction in PGF2alpha production using arachidonic acid as substrate preincubated with enzyme for 10 mins followed by substrate addition by ELISA. The class given is single protein. On the technique in general: An ELISA detects its analyte on a solid surface through an enzyme-linked reagent.

A short description of data set [10]: Ulcerogenicity in albino rat assessed as gastric lesions at 10 mg/kg, po administered as single dose after 18 hrs of starvation challenge and measured after 4 hrs. It counts as toxicity, organism-based. The note with it: in vivo. In short, it runs like this: as §1
The subject of data set [11] is Rattus norvegicus. Nature of the data set: Antiinflammatory activity against carrageenan-induced albino Sprague-Dawley rat paw edema model assessed as paw diameter at 10 mg/kg, po pretreated for 1 hr followed by carrageenan challenge and measured at 1 hr post-carrageenan injection (reference value: 4.51 +/- 0.09 mm). It counts as functional.
For data set [12], the system named is Rattus norvegicus. In words: Antiinflammatory activity against carrageenan induced albino Sprague-Dawley rat paw edema model assessed as paw edema at 10 mg/kg, po pretreated for 1 hr followed by carrageenan challenge and measured at 4 hrs post-carrageenan injection (reference value: 41%). The class given is functional.
The nature of data set [13]: Ulcerogenicity in albino rat assessed as mild hyperemia without ulceration at 10 mg/kg, po administered as single dose after 18 hrs of starvation challenge and measured after 4 hrs. The class given is toxicity, organism-based. The settings on record: in vivo. An outline of the steps:
as §1

Prostaglandin G/H synthase 1, sequence (P23219 whole entry): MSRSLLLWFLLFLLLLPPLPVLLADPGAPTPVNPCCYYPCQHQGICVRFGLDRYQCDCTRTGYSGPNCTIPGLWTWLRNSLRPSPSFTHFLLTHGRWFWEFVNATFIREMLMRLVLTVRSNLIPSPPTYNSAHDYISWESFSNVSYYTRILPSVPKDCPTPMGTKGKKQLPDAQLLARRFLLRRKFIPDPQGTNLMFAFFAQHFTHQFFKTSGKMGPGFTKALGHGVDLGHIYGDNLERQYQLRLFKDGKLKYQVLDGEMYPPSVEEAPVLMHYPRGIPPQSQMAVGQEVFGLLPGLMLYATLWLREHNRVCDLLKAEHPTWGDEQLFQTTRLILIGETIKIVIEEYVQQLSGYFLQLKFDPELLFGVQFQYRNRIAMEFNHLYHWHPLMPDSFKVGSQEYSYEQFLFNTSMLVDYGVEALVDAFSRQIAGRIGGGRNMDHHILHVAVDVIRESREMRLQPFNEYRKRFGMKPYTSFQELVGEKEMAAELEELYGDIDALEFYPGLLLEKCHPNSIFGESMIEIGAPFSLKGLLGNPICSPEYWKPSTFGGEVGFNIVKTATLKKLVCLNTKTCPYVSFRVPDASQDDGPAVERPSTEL

As to `Cc1cccc(/C=C/C2=NNC(=O)CC2)c1`, the Activity stood at 10.2% in data set [1]; 3.8 mm in data set [2]; 3.51 mm in [3]; 13.6% in data set [5]; 3.92 mm in [6]; 11.6% in [7]. In addition, the Activity in data set [8] is reported as 3.84 mm; in data set [11] it was 3.99 mm; in data set [12], 8.2%; in data set [13], “Toxic”. Also, the UI in [4] was found to be 0.4; in data set [10] it was 0.2. The IC50 in data set [9] turned out to be 450 nM.

Consider `Cc1cccc(/C=C/c2ccc(=O)[nH]n2)c1`, for which the Activity in [1] was 8.1%; in [2], 3.82 mm; in data set [3] it was 3.55 mm; in data set [5], 11.5%; in [6] it was 3.86 mm; in data set [7], 8.7%. The results for the Activity in data set [8], in [11] and in data set [12] were 3.84 mm, 3.96 mm and 7.6%, respectively. Moreover, the UI in [4] and in data set [10] was 0 throughout. The half-inhibitory concentration (IC50) in data set [9] came to 370 nM.

Take `COc1ccccc1/C=C/C1=NN(c2ccc(F)cc2)C(=O)CC1`: in data set [9], the IC50 came out at 540 nM.

In the case of `COc1ccccc1/C=C/c1ccc(=O)[nH]n1`, the IC50 in data set [9] came to 530 nM.

Regarding `COc1ccccc1/C=C/c1ccc(=O)n(-c2ccc(F)cc2)n1`, the Activity was determined as 8% in data set [1]; 3.85 mm in [2]; 3.59 mm in [3]; 10.5% in [5]; 3.93 mm in data set [6]; 9.4% in [7]. Further, the Activity was 3.88 mm in data set [8], 3.97 mm in data set [11] and 7.2% in data set [12]. For the same molecule, the UI in data set [4] and in [10] was 0 each time. The IC50 in [9] was 700 nM.

As to `COc1ccccc1/C=C/c1ccc(=O)n(-c2ccccc2)n1`, in data set [9], the IC50 is 460 nM.

For the molecule `COc1ccccc1/C=C/C1=NNC(=O)CC1`, the IC50 in data set [9] worked out at 270 nM.

For `O=C1CCC(/C=C/c2cccnc2)=NN1`, the Activity is on record as 7.9% in data set [1]; 3.78 mm in data set [2]; 3.53 mm in data set [3]; 11% in data set [5]; 3.86 mm in [6]; 9.3% in [7]. The values for the Activity in data set [8], in data set [11] and in data set [12] were 3.81 mm, 3.92 mm and 7%, respectively. Moreover, the UI in [4] and in data set [10] was 0 each time. Besides, in [9], the IC50 came to 750 nM.

For the molecule `Cc1cccc(/C=C/C2=NN(c3ccc(F)cc3)C(=O)CC2)c1`, the IC50 in data set [9] was 210 nM.

Take `COc1ccccc1/C=C/C1=NN(c2ccccc2)C(=O)CC1`: the IC50 in data set [9] turned out to be 390 nM.

`Cc1cccc(/C=C/c2ccc(=O)n(-c3ccc(F)cc3)n2)c1`: in data set [9], the IC50 was determined as 240 nM.

In the case of `Cc1ccc(-c2cc(C(F)(F)F)nn2-c2ccc(S(N)(=O)=O)cc2)cc1` [CELECOXIB], the Activity in data set [1] turned out to be 10%; in [2], 3.78 mm; in data set [3], 3.48 mm; in data set [5], 12.9%; in data set [6], 3.88 mm; in [7], 11.4%. Further, the Activity in data set [8] was determined as 3.83 mm; in data set [11], 3.93 mm; in [12], 8.6%. The UI in data set [4] turned out to be 6.2; in data set [10] it was 2.7.

Take `COc1ccc2c(c1)c(CC(=O)O)c(C)n2C(=O)c1ccc(Cl)cc1` [INDOMETHACIN]: the Activity in data set [1] worked out at 9.4%; in [2] it was 3.73 mm; in data set [3], 3.49 mm; in data set [5], 12.3%; in data set [6], 3.85 mm; in [7], 10.3%. Further, the Activity was 3.81 mm in [8], 3.92 mm in data set [11] and 8% in [12]. The values for the UI in data set [4] and in data set [10] were 12.4 and 8.3, respectively.
